A short description of experiment [1]: Cytotoxicity against folate receptor over-expressing mouse ID8 cells after 72 hrs by MTT assay. Particulars: ID8, 72 h. Format: functional, cell-based. Put shortly: (§1)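 Adherent monolayers in RPMI-1640 with 5% heat-inactivated FBS, 5% NuSerum and PenStrep, 37 °C, 5% CO2. Seeded 0.5–1.5 × 10^4 cells/well and left to attach overnight, then medium replaced. Compound diluted from DMSO stock to 0.5–5,000 nM final, DMSO ≤1%, 72 h. MTT 0.5 mg/mL for 3 h at 37 °C, formazan dissolved in acidic isopropanol/Triton, A570. IC50 from four-parameter logistic fit.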
(In general: Tetrazolium dyes change colour on reduction, which living cells bring about.)

Experiment [2] concerns MX1. Put plainly: Cytotoxicity against folate receptor over-expressing human MX1 cells after 72 hrs by MTT assay. Format: functional, cell-based. As to conditions: MX1, 72 h. Put shortly: as §1
The subject of experiment [3] is L1210. In words: Cytotoxicity against folate receptor over-expressing mouse L1210 cells after 72 hrs by MTT assay. The format is functional, cell-based. As to conditions: L1210, 72 h. Put shortly:
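L1210FR cells grown in suspension in supplemented RPMI-1640. Resuspended directly in test solutions, 0.5–5,000 nM final, at 0.5–0.8 × 10^4 cells/well, DMSO ≤1%. Incubated 72 h. MTT 0.5 mg/mL for 3 h at 37 °C, formazan dissolved in 0.1 N HCl/isopropanol with 10% Triton X-100, absorbance at 570 nm. IC50 from four-parameter logistic fit, with standard errors.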

A short description of experiment [4]: Cytotoxicity against folate receptor deficient human WI38 cells after 72 hrs by MTT assay. The format is functional, cell-based. As to conditions: WI-38, 72 h. Put shortly: as §1
For experiment [5], the system named is MX1. Put plainly: Cytotoxicity against folate receptor over-expressing human MX1 cells incubated for 24 hrs followed by 6 equiv GSH-OEt addition and further incubated for another 48 by MTT assay. Format: functional, cell-based. Particulars: MX1, 24 h. Put shortly:
(§2)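 After 24 h treatment with the conjugate, glutathione ethyl ester (GSH-OEt, 6 equiv.) was added, followed by a further 48 h, 72 h total. Cells-permeable thiol ester. Compound 0.5–5,000 nM in RPMI-1640 medium. MTT read-out at 570 nm. IC50 from four-parameter logistic fit.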

In experiment [6] the test system is MX1. In words: Cytotoxicity against folate receptor over-expressing human MX1 cells incubated for 24 hrs followed by 6 equiv GSH addition and further incubated for another 48 by MTT assay. Format: functional, cell-based. As to conditions: MX1, 24 h. Put shortly: (§3)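 Cells were exposed to the conjugate for 24 h, then reduced glutathione (GSH, 6 equiv.) was added and incubation continued 48 h, 72 h in total. Compound range 0.5–5,000 nM in RPMI-1640 medium, which contains folic acid. Read-out by MTT at 570 nm. IC50 from four-parameter logistic curve.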

Experiment [7] has as its system L1210. In words: Cytotoxicity against folate receptor over-expressing mouse L1210 cells incubated for 24 hrs followed by 6 equiv GSH-OEt addition and further incubated for another 48 by MTT assay. Format: functional, cell-based. Particulars: L1210, 24 h. Put shortly: as §2
Experiment [8] concerns L1210. Put plainly: Selectivity index, ratio of IC50 for folate receptor deficient human WI38 cells to IC50 for folate receptor over-expressing mouse L1210 cells.
Experiment [9] concerns MX1. In words: Selectivity index, ratio of IC50 for folate receptor deficient human WI38 cells to IC50 for folate receptor over-expressing human MX1 cells.
The subject of another experiment is WI-38. Put plainly: Selectivity index, ratio of IC50 for folate receptor deficient human WI38 cells to IC50 for folate receptor over-expressing mouse ID8 cells.
Experiment [10] has as its system L1210. In words: Cytotoxicity against folate receptor over-expressing mouse L1210 cells incubated for 24 hrs followed by 6 equiv GSH addition and further incubated for another 48 by MTT assay. Particulars: L1210, 24 h. The format is functional, cell-based. Summed up:
as §3

This is an account of results in ChEMBL document CHEMBL3399991, “Design, synthesis and biological evaluation of a highly-potent and cancer cell selective folate-taxoid conjugate” (Bioorg Med Chem, 2015).

The structures appear in SMILES notation. Bounds are passed on as bounds.

As usually defined, the IC50 is the concentration needed to halve the response being measured.

As for `CC(=O)O[C@@]12CO[C@@H]1C[C@H](O)[C@@]1(C)C(=O)[C@H](OC(=O)C3CC3)C3=C(C)[C@@H](OC(=O)[C@H](O)[C@H](C=C(C)C)NC(=O)OC(C)(C)C)C[C@@](O)([C@@H](OC(=O)c4ccccc4)[C@H]21)C3(C)C`, the IC50 in experiment [1] was determined as 2.82 nM; in the experiment on MX1 [2], 1.89 nM; in the experiment with L1210 [3] it was 2.66 nM; in [4] it was 4.89 nM.
With `CC(=O)O[C@@]12CO[C@@H]1C[C@H](O)[C@@]1(C)C(=O)[C@H](OC(=O)C3CC3)C3=C(C)[C@@H](OC(=O)[C@H](OC(=O)Cc4ccccc4SSC(C)CCC(=O)NCCCOCCOCCOCCCNC(=O)c4ccc(CC5CCCCCc6c5nnn6CCOCCOCCOCCNC(=O)CC[C@@H](NC(=O)CC[C@@H](NC(=O)c5ccc(NCc6cnc7nc(N)nc(O)c7n6)cc5)C(=O)O)C(=O)N[C@H](CCCNC(=N)N)C(=O)O)cc4)[C@H](C=C(C)C)NC(=O)OC(C)(C)C)C[C@@](O)([C@@H](OC(=O)c4ccccc4)[C@H]21)C3(C)C` (some centres undefined), the IC50 in the experiment with MX1 [5] stood at 2.08 nM; in [1], 2.52 nM; in the experiment on MX1 [6], 3.42 nM; in the experiment on MX1 [2], 3.43 nM; in the experiment with L1210 [3], 3.51 nM; with L1210 [7] it was 3.35 nM. Also, the IC50 was over 5000 nM in experiment [4] and 3.87 nM with L1210 [10]. Also, the “Ratio IC50” value in the experiment on L1210 [8], with MX1 [9] and with WI-38 was over 1000 in each case.
As to `CC(=O)O[C@H]1C(=O)[C@@]2(C)[C@H]([C@H](OC(=O)c3ccccc3)[C@]3(O)C[C@H](OC(=O)[C@H](O)[C@@H](NC(=O)c4ccccc4)c4ccccc4)C(C)=C1C3(C)C)[C@]1(OC(C)=O)CO[C@@H]1C[C@@H]2O` [PACLITAXEL], the IC50 in experiment [1] is 13.8 nM; in the experiment on MX1 [2], 5.59 nM; in the experiment with L1210 [3] it was 27.6 nM; in [4], 55.7 nM.
